Measured values from ChEMBL document CHEMBL1933013, “Synthesis, SAR, and preliminary mechanistic evaluation of novel antiproliferative N⁶,5'-bis-ureido- and 5'-carbamoyl-N⁶-ureidoadenosine derivatives” (Bioorg Med Chem, 2012).
In brackets after ≈: the same amount, converted by molar mass.

Key:
CCRF-CEM = experiment: Antiproliferative activity against human CEM cells after 72 hrs; assay type: cell-based
Procedure, shortened: (§1)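 Cells in growth medium grown with variable compound concentrations at 37 °C in humidified CO2-controlled atmosphere; incubation 48 h for L1210 and FM3A, 72 h for CEM, 96 h for HeLa. Cell number counted by Coulter counter; IC50 = concentration inhibiting proliferation by 50%.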

L1210 = experiment: Antiproliferative activity against mouse L1210 cells after 48 hrs; assay type: functional, cell-based; conditions: L1210, 48 h; procedure, shortened: as §1
HeLa = experiment: Antiproliferative activity against human HeLa cells after 96 hrs; assay type: functional, cell-based; procedure, shortened: as §1
FM3A = experiment: Antiproliferative activity against mouse FM3A cells after 48 hrs; assay type: functional, cell-based; procedure, shortened: as §1
[1] = biological target: Ribosomal protein S6 kinase alpha-1 (Homo sapiens) (UniProt Q15418); experiment: Inhibition of RPS6KA1 kinase at 10 uM after 1 hr by competitive binding assay
Procedure, shortened: (§2)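 Single-dose competitive binding at 10 μM against immobilized ATP-site ligands (DiscoveRx): phage-tagged or HEK-293-expressed DNA-tagged kinase with ligand-loaded streptavidin magnetic beads in 20% SeaBlock, 0.17× PBS, 0.05% Tween 20, 6 mM DTT, 1 h room temperature with shaking. Beads washed, eluted with 0.5 μM free ligand for 30 min; bound kinase quantified by qPCR as % binding inhibition.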

[2] = biological target: Casein kinase II subunit alpha' (Homo sapiens) (UniProt P19784); experiment: Inhibition of CSNK2A2 at 10 uM after 1 hr by competitive binding assay; procedure, shortened: as §2
[3] = biological target: MAP/microtubule affinity-regulating kinase 3 (Homo sapiens) (UniProt P27448); experiment: Inhibition of MARK3 at 10 uM after 1 hr by competitive binding assay
[4] = biological target: Casein kinase I isoform gamma-2 (Homo sapiens) (UniProt P78368); experiment: Inhibition of CSNK1G2 at 10 uM after 1 hr by competitive binding assay; procedure, shortened: as §2
[5] = biological target: Bone morphogenetic protein receptor type-1B (Homo sapiens, UniProt O00238); experiment: Inhibition of BMPR1B at 10 uM after 1 hr by competitive binding assay; procedure, shortened: as §2
[6] = biological target: Inhibitor of nuclear factor kappa-B kinase subunit alpha (Homo sapiens) (UniProt O15111); experiment: Inhibition of IKKalpha at 10 uM after 1 hr by competitive binding assay; procedure, shortened: as §2
[7] = biological target: Tyrosine-protein kinase BTK (Homo sapiens) (UniProt Q06187); experiment: Inhibition of BTK at 10 uM after 1 hr by competitive binding assay; procedure, shortened: as §2
[8] = biological target: Non-receptor tyrosine-protein kinase TYK2 (Homo sapiens) (UniProt P29597); experiment: Inhibition of TYK2 at 10 uM after 1 hr by competitive binding assay; procedure, shortened: as §2
[9] = biological target: Receptor-type tyrosine-protein kinase FLT3 (Homo sapiens) (UniProt P36888); experiment: Inhibition of FLT-3 kinase at 10 uM after 1 hr by competitive binding assay; procedure, shortened: as §2
[10] = biological target: Serine/threonine-protein kinase PAK 3 (Homo sapiens) (UniProt O75914); experiment: Inhibition of PAK3 at 10 uM after 1 hr by competitive binding assay; procedure, shortened: as §2

Row | SMILES | IC50 (CCRF-CEM) | IC50 (L1210) | IC50 (HeLa) | IC50 (FM3A) | also measured
1 | CNC(=O)NC[C@H]1O[C@@H](n2cnc3c(NC(=O)Nc4ccc(OC)cc4)ncnc32)[C@H](O[Si](C)(C)C(C)(C)C)[C@@H]1O[Si](C)(C)C(C)(C)C | 5.2 µg/mL (≈ 7.42 µM) | 3.8 µg/mL (≈ 5.42 µM) | 2.6 µg/mL (≈ 3.71 µM) | 5.8 µg/mL (≈ 8.27 µM) | 
2 | CCCCCCNC(=O)Nc1ncnc2c1ncn2[C@@H]1O[C@H](CNC(=O)NC)[C@@H](O[Si](C)(C)C(C)(C)C)[C@H]1O[Si](C)(C)C(C)(C)C | 68 µg/mL (≈ 100 µM) | 74 µg/mL (≈ 109 µM) | 74 µg/mL (≈ 109 µM) |  | 
3 | CNC(=O)NC[C@H]1O[C@@H](n2cnc3c(NC(=O)Nc4cccc(I)c4)ncnc32)[C@H](O[Si](C)(C)C(C)(C)C)[C@@H]1O[Si](C)(C)C(C)(C)C | 182 µg/mL (≈ 228 µM) | 38 µg/mL (≈ 47.7 µM) | 21 µg/mL (≈ 26.4 µM) |  | 
4 | CNC(=O)NC[C@H]1O[C@@H](n2cnc3c(NC(=O)NC4CCCCC4)ncnc32)[C@H](O[Si](C)(C)C(C)(C)C)[C@@H]1O[Si](C)(C)C(C)(C)C | 5.2 µg/mL (≈ 7.68 µM) | 20 µg/mL (≈ 29.5 µM) | 11 µg/mL (≈ 16.2 µM) | 8.4 µg/mL (≈ 12.4 µM) | 
5 | CCCNC(=O)Nc1ncnc2c1ncn2[C@@H]1O[C@H](COC(=O)NC)[C@@H](O[Si](C)(C)C(C)(C)C)[C@H]1O[Si](C)(C)C(C)(C)C | 59 µg/mL (≈ 92.5 µM) | 18 µg/mL (≈ 28.2 µM) | 55 µg/mL (≈ 86.2 µM) | 23 µg/mL (≈ 36.1 µM) | 
6 | CNC(=O)OC[C@H]1O[C@@H](n2cnc3c(NC(=O)Nc4ccccc4)ncnc32)[C@H](O[Si](C)(C)C(C)(C)C)[C@@H]1O[Si](C)(C)C(C)(C)C | > 200 µg/mL | 160 µg/mL (≈ 238 µM) | ≥ 200 µg/mL | > 200 µg/mL | 
7 | CCOC(=O)C[C@H]1[C@@H](O[Si](C)(C)C(C)(C)C)[C@H](n2cnc3c(NC(=O)Nc4ccccc4)ncnc32)O[C@@H]1CNC(=O)NC |  |  |  |  | inhibition [1]: 40%; inhibition [2]: 31%; inhibition [3]: 34%; inhibition [4]: 38%; inhibition [5]: 47%; inhibition [6]: 37%; inhibition [7]: 35%; inhibition [8]: 31%; inhibition [9]: 31%; inhibition [10]: 33%

Further lines, with some results ahead:

Row | IC50 (CCRF-CEM) | IC50 (L1210) | IC50 (HeLa) | SMILES | IC50 (FM3A) | also measured
8 | 68 µg/mL (≈ 85.3 µM) | 43 µg/mL (≈ 54 µM) | 18 µg/mL (≈ 22.6 µM) | CNC(=O)NC[C@H]1O[C@@H](n2cnc3c(NC(=O)Nc4ccc(I)cc4)ncnc32)[C@H](O[Si](C)(C)C(C)(C)C)[C@@H]1O[Si](C)(C)C(C)(C)C |  | 
9 | ≥ 200 µg/mL | > 200 µg/mL | 143 µg/mL (≈ 179 µM) | CNC(=O)OC[C@H]1O[C@@H](n2cnc3c(NC(=O)Nc4ccc(I)cc4)ncnc32)[C@H](O[Si](C)(C)C(C)(C)C)[C@@H]1O[Si](C)(C)C(C)(C)C | > 200 µg/mL | 
10 | > 200 µg/mL | > 200 µg/mL | ≥ 200 µg/mL | CNC(=O)OC[C@H]1O[C@@H](n2cnc3c(NC(=O)Nc4ccc(OC)cc4)ncnc32)[C@H](O[Si](C)(C)C(C)(C)C)[C@@H]1O[Si](C)(C)C(C)(C)C | > 200 µg/mL | 
11 | > 200 µg/mL | > 200 µg/mL | > 200 µg/mL | CNC(=O)OC[C@H]1O[C@@H](n2cnc3c(NC(=O)Nc4ccc(Cl)cc4)ncnc32)[C@H](O[Si](C)(C)C(C)(C)C)[C@@H]1O[Si](C)(C)C(C)(C)C | > 200 µg/mL | 
